Measurements of several laboratories.
Lines come from different studies, so protocols differ.
Cell line: MDA-MB-231
Effect on: cell growth or viability

| Structure (SMILES) | method | tested at | time | endpoint | result |
| --- | --- | --- | --- | --- | --- |
| C[C@@H]1CC[C@@H]([C@](C)(O)CNCc2cccc(F)c2)[C@H](OCc2ccccc2)C1 | MTT | 30 µM | 72 h | inhibition | 96.1% |
| Cc1cc(NC(=O)C=Cc2ccccc2)cc(-c2ccnc(N3CCC(CO)CC3)c2)c1 | MTT | 5 µM |  | inhibition | 59.8% |
| CCc1c(C)c2ccc(OCC=Cc3ccccc3)c(C)c2oc1=O | MTT | 125 µg/mL |  | viability | 87.1% |
| O=C(/C=C/c1ccc(F)cc1)Nc1cc(-c2ccnc(N3CCC(O)CC3)c2)ccn1 | MTT | 5 µM |  | inhibition | 63% |
| C[C@@H]1CC[C@@H]([C@](O)(CNCc2ccccc2)COCc2ccc(F)cc2)[C@H](OCc2ccc(F)cc2)C1 | MTT | 30 µM | 72 h | inhibition | 101% |
| CC(=NNC(=O)COc1ccc2c(C)c(Cc3ccccc3)c(=O)oc2c1C)c1ccc(Br)cc1 | MTT | 1000 µg/mL |  | viability | 15.1% |
| C=C(COCc1ccccc1)[C@@H]1CC[C@@H](C)C[C@H]1OCc1ccccc1 | MTT | 30 µM | 72 h | inhibition | 28.1% |
| Cc1c(Cc2ccccc2)c(=O)oc2c(C)c(OCC(=O)NN=Cc3ccc(Cl)cc3)ccc12 | MTT | 250 µg/mL |  | viability | 21.2% |
| O=C(C=Cc1ccccc1)Nc1cccc(-c2ccnc(N3CCC(O)CC3)c2)c1 | MTT | 5 µM |  | inhibition | 61.6% |
| Cc1c(Cc2ccccc2)c(=O)oc2c(C)c(OCC(=O)NN=Cc3ccc([N+](=O)[O-])cc3)ccc12 | MTT | 500 µg/mL |  | viability | 14.4% |
| Nc1ccccc1NC(=O)c1ccc(CNc2ccc(NC3=C(Cl)C(=O)c4ncccc4C3=O)cc2)cc1 | MTT |  | 48 h | IC50 | 2.44 µM |
| CCc1c(C)c2ccc(OCC(=O)NN=Cc3ccc([N+](=O)[O-])cc3)cc2oc1=O | MTT | 31.25 µg/mL |  | viability | 36.3% |
| C=CC(=O)c1cccnc1Nc1cc(C(F)(F)F)ccc1OCc1ccccc1 | SRB |  | 48 h | GI50 | 18.3 µM |
| C[C@@H]1CC[C@@H]([C@](O)(CNCc2cccc3ccccc23)COCc2ccccc2)[C@H](OCc2ccccc2)C1 | MTT | 30 µM | 72 h | inhibition | 98% |
| COc1cc2c3c(n(CCCN4CCOCC4)c(=O)c2cc1OC)-c1nc2c(cc1C3=O)OCO2 | MTS |  | 72 h | IC50 | > 2 µM |
| O=C(/C=C/c1cccc(F)c1)Nc1cc(-c2ccnc(N3CCC(O)CC3)c2)ccn1 | MTT | 5 µM |  | inhibition | 75.8% |
| C[C@@H]1CC[C@@H]([C@](C)(O)Cn2cnc3ccccc32)[C@H](OCc2ccccc2)C1 | MTT | 30 µM | 72 h | inhibition | 83.2% |
| CCNC(=S)NNC(=O)COc1ccc2c(C)c(CC)c(=O)oc2c1C | MTT | 1000 µg/mL |  | viability | 4.73% |
| COc1cccc(CNC[C@@](C)(O)[C@@H]2CC[C@@H](C)C[C@H]2OCc2ccccc2)c1 | MTT | 10 µM | 72 h | inhibition | 36% |
| C#Cc1nc(C2=C(C)C(O)CC2)cs1 (centres unmarked) |  |  |  | CC50 | 3.2 µM |
